Data on eight molecules can be found in ChEMBL document CHEMBL3091371, “Cytotoxic and antibacterial marfuraquinocins from the deep South China Sea-derived Streptomyces niveus SCSIO 3406” (J Nat Prod, 2013).

For assay [1], the system named is Staphylococcus epidermidis. Description: Antibacterial activity against methicillin-resistant Staphylococcus epidermidis clinical isolate shhs-E1 by broth microdilution method. The assay is classed as functional. In outline: (§1)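 Broth microdilution; MIC read as the lowest concentration giving complete growth inhibition in microdilution wells by unaided eye. Clinical isolates from Shanghai Huashan Hospital. Ampicillin and kanamycin as antibacterial controls. Results in μg/mL.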
On the technique in general: Broth dilution looks for growth in wells or tubes with falling amounts of substance.

Assay [2] has as its system Staphylococcus aureus. Description: Antibacterial activity against methicillin-resistant Staphylococcus aureus clinical isolate shhs-A1 by broth microdilution method. The assay is classed as functional. In outline: as §1
Assay [3] relates to NCI-H460. Description: Cytotoxicity against human NCI-H460 cells after 72 hrs by SRB assay. The assay is classed as functional, cell-based. The following applies: NCI-H460, 72 h. Put shortly:
(§2)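 Human tumour lines are tested by sulforhodamine B (SRB) staining. Cisplatin (DDP) is the positive control. IC50 is reported in μM as mean ± deviation.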

Assay [4] deals with Escherichia coli. The experiment in a line: Antibacterial activity against Escherichia coli ATCC 25922 by broth microdilution method. In kind it is functional.
The test system of assay [5] is Acinetobacter baumannii. Description: Antibacterial activity against Acinetobacter baumannii ATCC 19606 by broth microdilution method. The assay is classed as functional.
In assay [6] the test system is Staphylococcus aureus. Description: Antibacterial activity against Staphylococcus aureus ATCC 29213 by broth microdilution method. In kind it is functional.
For assay [7], the system named is HepG2. The experiment in a line: Cytotoxicity against human HepG2 cells after 72 hrs by SRB assay. To be noted: HepG2, 72 h. In kind it is functional, cell-based. Put shortly:
as §2
(Sulforhodamine B stains cellular protein and so reports cell mass.)

A short description of assay [8]: Antibacterial activity against Aeromonas hydrophila ATCC 7966 by broth microdilution method. The assay is classed as functional, Aeromonas hydrophila subsp. hydrophila ATCC 7966.
Assay [9] has as its system MCF7. Description: Cytotoxicity against human MCF7 cells after 72 hrs by SRB assay. In kind it is functional, cell-based. The following applies: MCF7, 72 h. In outline:
as §2

Assay [10] relates to Micrococcus luteus. The experiment in a line: Antibacterial activity against Micrococcus luteus by broth microdilution method. In kind it is functional.
Assay [11] concerns SF-268. The experiment in a line: Cytotoxicity against human SF268 cells after 72 hrs by SRB assay. To be noted: SF-268, 72 h. In kind it is functional, cell-based. In outline:
as §2

In brackets after ≈: the same amount, converted by molar mass.

For the molecule `C=C1CCCC(C)(C)C1CC[C@]1(C)c2c(O)cc3c(c2O[C@@H]1C)C(=O)C=C(OC)C3=O` (some centres undefined), the MIC (usually the lowest concentration that inhibits growth of the organism) in assay [1] was 32 µg/mL (≈ 75.4 µM); in [2], more than 128 µg/mL; in assay [4] it was 128 µg/mL (≈ 302 µM); in assay [5], more than 128 µg/mL; in assay [6], 64 µg/mL (≈ 151 µM); in assay [8] it was 128 µg/mL (≈ 302 µM). Also, in assay [10], the minimal inhibitory concentration (MIC) is more than 128 µg/mL. The concentration for half-maximal inhibition (IC50) – broadly, the concentration needed to halve the response being measured – in assay [3] stood at 18.8 µM; in [7], 18.5 µM; in [9], 18.7 µM; in assay [11], 27.9 µM.
As to `CC1(C)S[C@@H]2[C@H](NC(=O)[C@H](N)c3ccccc3)C(=O)N2[C@H]1C(=O)O` [AMPICILLIN], the MIC is 2 µg/mL (≈ 5.72 µM) in assay [1]; more than 128 µg/mL in assay [2]; more than 128 µg/mL in assay [5]; 0.5 µg/mL (≈ 1.43 µM) in assay [6]; 128 µg/mL (≈ 366 µM) in assay [8]; 2 µg/mL (≈ 5.72 µM) in assay [10].
With `NC[C@H]1O[C@H](O[C@H]2[C@H](O)[C@@H](O[C@H]3O[C@H](CO)[C@@H](O)[C@H](N)[C@H]3O)[C@H](N)C[C@@H]2N)[C@H](O)[C@@H](O)[C@@H]1O` [KANAMYCIN], the MIC turned out to be 128 µg/mL (≈ 264 µM) in assay [1]; 0.5 µg/mL (≈ 1.03 µM) in assay [2]; 0.5 µg/mL (≈ 1.03 µM) in assay [4]; 4 µg/mL (≈ 8.26 µM) in assay [5]; 0.5 µg/mL (≈ 1.03 µM) in assay [6]; 0.5 µg/mL (≈ 1.03 µM) in assay [8]. This molecule yielded a minimal inhibitory concentration (MIC) in assay [10] of 0.5 µg/mL (≈ 1.03 µM).
As for `CC(C)=CCC/C(C)=C/COc1cccc2nc3c(O)cccc3nc12`, the MIC in assay [1] is 128 µg/mL (≈ 367 µM); in assay [2] it was more than 128 µg/mL; in assay [4], 128 µg/mL (≈ 367 µM); in [5], more than 128 µg/mL; in assay [6], 128 µg/mL (≈ 367 µM); in [8], 64 µg/mL (≈ 184 µM). In addition, in assay [10], the MIC was more than 128 µg/mL. Further, the concentration for half-maximal inhibition (IC50) in [3] came to 68.9 µM; in assay [7], 22.3 µM; in assay [9], 16.8 µM; in [11], 10.2 µM.
`C=C1CCCC(C)(C)C1CC[C@]1(C)c2c(O)cc3c(c2O[C@@H]1CO)C(=O)C=C(OC)C3=O` (some centres undefined): the minimum inhibitory concentration (MIC) in [1] is 8 µg/mL (≈ 18.2 µM); in assay [2], more than 128 µg/mL; in [4], 128 µg/mL (≈ 291 µM); in assay [5], more than 128 µg/mL; in assay [6], 8 µg/mL (≈ 18.2 µM); in assay [8], 128 µg/mL (≈ 291 µM). Moreover, in assay [10], the minimal inhibitory concentration (MIC) was more than 128 µg/mL. In addition, the IC50 in [3] amounted to 8.8 µM; in [7], 15.5 µM; in [9] it was 14.8 µM; in assay [11] it was 18.3 µM.
For `C=C1CCCC(C)(C)C1CC[C@@]1(C)c2c(O)cc3c(c2O[C@@H]1C)C(=O)C=C(OC)C3=O` (some centres undefined), the minimum inhibitory concentration (MIC) is 64 µg/mL (≈ 151 µM) in assay [1]; more than 128 µg/mL in assay [2]; 128 µg/mL (≈ 302 µM) in assay [4]; more than 128 µg/mL in assay [5]; 8 µg/mL (≈ 18.8 µM) in assay [6]; 128 µg/mL (≈ 302 µM) in [8]. In addition, the MIC in assay [10] is more than 128 µg/mL. Further, the IC50 in assay [3] was determined as 3.7 µM; in assay [7], 17.5 µM; in [9], 12.9 µM; in [11], 26.7 µM.
Regarding `COc1cccc2nc3c(OC/C=C(\C)CCC=C(C)C)cccc3nc12`, the MIC was 128 µg/mL (≈ 353 µM) in [1]; more than 128 µg/mL in assay [2]; 128 µg/mL (≈ 353 µM) in assay [4]; more than 128 µg/mL in assay [5]; 128 µg/mL (≈ 353 µM) in assay [6]; 128 µg/mL (≈ 353 µM) in [8]. This molecule also returned an MIC in assay [10] of more than 128 µg/mL. Moreover, the IC50 was more than 100 µM in [3], 52.7 µM in [7], 21.9 µM in assay [9] and 30.4 µM in assay [11].
On to `C=C1CCCC(C)(C)C1CC[C@@]1(C)c2c(O)cc3c(c2O[C@@H]1CO)C(=O)C=C(OC)C3=O` (some centres undefined), for which the minimum inhibitory concentration (MIC) in assay [1] is 8 µg/mL (≈ 18.2 µM); in assay [2], more than 128 µg/mL; in [4], 128 µg/mL (≈ 291 µM); in assay [5], more than 128 µg/mL; in assay [6] it was 8 µg/mL (≈ 18.2 µM); in assay [8], 128 µg/mL (≈ 291 µM). Further, the MIC in assay [10] was more than 128 µg/mL. The IC50 in assay [3] amounted to 4.4 µM; in assay [7], 11.9 µM; in [9] it was 18.9 µM; in [11] it was 17.9 µM.
